Test results taken from the EternaBench riboswitch data.

Test system: MS2 coat protein
Assay: apparent Kd, MS2 coat protein; higher = weaker binding; RNA-MaP array; FMN 200 µM where present
Method in brief: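 Stalled E. coli RNA polymerase transcribed the designs on Illumina sequencing-chip clusters. SNAP-549-labelled MS2 coat protein was titrated from 0.7 or 1.5 nM, doubling to 3 µM, without and then with constant ligand, in 100 mM Tris-HCl pH 7.5, 80 mM KCl, 4 mM MgCl2, BSA, DTT, yeast tRNA and Tween-20. Per-cluster binding curves were fitted to green signal normalised to red-channel RNA signal and control-cluster median Fmax. The apparent Kd is the median of the filtered fits.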

[1] = designed as: ON switch for flavin mononucleotide, no ligand
[2] = ligand present: flavin mononucleotide, designed as: ON switch for flavin mononucleotide
[3] = designed as: OFF switch for flavin mononucleotide, no ligand
[4] = ligand present: flavin mononucleotide, designed as: OFF switch for flavin mononucleotide

Sequence	apparent Kd [1]	apparent Kd [2]	apparent Kd [3]	apparent Kd [4]
CGCUGUAACGCAGGAUAUGCAUUGGAUUACAAUGCAGAAGGGCGAUUACAUGAGGAUCACCCAUGUGUAAACAGUGAAGAAGAG	220 nM	41.2 nM		
CGGAGGUCAGGAUAUGCAUGGCGGGACUUGCGUCGUGGCGUGCAGAAGGGACAUGAGGAUCACCCAUGUGGAGG			155 nM	267 nM
CGGAUGUCAGGAUAUCGUGCAUACAACGAAAGUUCUAUGUGCGAGAAGGGACAUGAGGAUCACCCAUGUUACGG			252 nM	588 nM
CGGCAAAGGAAGGAUAUGCUAGACGAAAGUCUAGCAGAAGGUCCUACAUGAGGAUCACCCAUGUGUCCUAGCCG			45.4 nM	55.1 nM
CGGCACCAAGGAUAUACAUGAGGAUCACCCAUGUUUUUUGGGCCCUUAAAAUCUACGUGUAGAAGGUGGGUCGA			49.9 nM	56.9 nM
CGGCGCUGUUGAGAGGAUAUGCGGUGAUGGACAUGAGGAUCACCCAUGUUAGCGAUAGCAUUACGGUAGAAGGCUCUACAGCUGC	17.9 nM	14.1 nM		
CGGCUCUCAGGAUAUACCUCGGGUGGCCAACUGUUUCGUUUACAUGAGGAUCACCCAUGUAGAAGGGAGGGCAA			49.7 nM	27 nM
CGGGAGAGAGGAUAUGGUGGACAUCACAUGAGGAUCACCCAUGUCUCGAGUGCUCCGUCACCAGAAGGCUCCGUUU			109 nM	78.7 nM
CGGGCUGCUGUGAGGAUAUGCCUGUGGGUGCGUGGGUAGAAGGCACAUGAGGAUCACCCAUGUCCUGCAGCUCG				717 nM
CGGGUCUGAGGAUAUCCAUCCUCAUACAUGAGGAUCACCCAUGUUCACCCUUGGGUUCCCGGAGAAGGCAGUUUUC			153 nM	177 nM
CGGGUGGUCCUCCGGGAUUGGACACAGGAUAUCCGCGAAAACAUGAGGAUCACCCAUGUAUAUGAGGAGAAGGGUGGACGAAGA	56.2 nM	15.6 nM		
CGGUCGAUAUCAGGAUAUCGAUUAAUUACAUGAGGAUCACCCAUGUUGACAAGGAAUAUAACAUGCGAGAAGGGAUUACGAUCG	10.1 nM	8.45 nM		
CGGUCGAUGUAAGGAUAUCGACUGGAAUACAGUCGAGAAGGUACAUGAGGAUCACCCAUGUAAUCCUAAUAAUAAUAACGACCG			11.1 nM	17.4 nM
CGGUGCUGAGGAUAUACAUGAGGAUCACCCAUGUGUUCCGGCUAGCUGACUGGCGCUUGUAGAAGGCAGUACUG			17.3 nM	101 nM
CGUAACUGCAUAGGAUAUUGUUACAUGAGGAUCACCCAUGUUUUUCGGAUUAUUUAUCUACUUAGCAAGAAGGAUGGAGUUACG	6.82 nM	4.74 nM		
CGUAGGAUCCAGAAGGCAUGAACAUGAGGAUCACCCAUGUCAAUAGACAUGAGGAUAUGGAUCCUACGAAAAGUGCGAAAGCAC	31.8 nM	5.94 nM		
CGUAGGAUGCAGAAGGCAUGAACAUGAGGAUCACCCAUGUCAAAAGACAUGAGGAUAUGCAUCCUACGAAAAGUGCGAAAGCAC	17.5 nM	5.6 nM		
CGUCUAUGCUAGAAGGCAUGAAACAUGAGGAUCACCCAUGUCAAAGACAUGAGGAUAUAGCAUAGACGAAAAGUGCGAAAGCAC	4.43 nM	3.26 nM		
CGUGAACAUGAGGAUCACCCAUGUGAAAAACAUAGAGGAUAUGUCACGUGAGUGUAAAAGACAGAAGGCUAUCGUG	85.4 nM	43 nM		
CGUGCAAGUGUAGGAUAUGGUUAUCUAUGUCUAGUUACUAGACAUAGAUAACCAGAAGGACAUGAGGAUCACCCAUGUAGCACG			7.5 nM	17.6 nM
CGUGCGUAUGUGAGGAUAUGCUGGUCCUUGGAUCAGCAGAAGGCACAUGAGGAUCACCCAUGUGGUGUCGUACC			262 nM	44.1 nM
CGUGCGUAUGUGAGGAUAUGCUGGUCCUUGGAUCGGCAGAAGGCACAUGAGGAUCACCCAUGUGGUGUCGUUCC			42.8 nM	274 nM
CGUGCUAUGUAGAAGGCAGAUCUGAUUCAGAUCUGAGGAUAUACAUGAGGAUCACCCAUGUUAUGCACCAGCACGAGAGUGCAC				11.5 nM
CGUGUCAUCGAGAAGGCCUCAACAUGAGGAUCACCCAUGUUGUAAUAUGGGAGGAUAUCGAUGAUACAGCUACGUUUCGUAGCA	21.1 nM	6.03 nM		
CGUGUCAUCGAGAAGGCCUCAACAUGAGGAUCACCCAUGUUGUAAUAUGGGAGGAUAUCGAUGAUACAGCUACGUUUCGUAGCC	19.5 nM	6.48 nM		
CGUGUCGCAUGAGGAUAUGGUCAGCUUUGCUGACCAGAAGGCAUGUCAAUAGACAUGAGGAUCACCCAUGUAGUUAAGACACGA	592 nM	39.8 nM		
CGUGUGUCAGGAUAUUAGUAGUGUGUGGAUACAUAUAUUGCUGAGAAGGGACAUGAGGAUCACCCAUGUAUACG			46.9 nM	169 nM
CGUUAAUCCUAGGAUAUGCUAGACGAAAGUCUAGCAGAAGGAGGAACAUGAGGAUCACCCAUGUGUCCUAAACG			16.8 nM	26.7 nM
CGUUCACAUGAGGAUCACCCAUGUCAGAUUUGGUCAGGAUAUGGUCGGCUUCCGCUAUUGCCAGAAGGGACUGUUG	30.5 nM	23.9 nM		
